According to ChEMBL document CHEMBL4616679, “Fragment Screening Hit Draws Attention to a Novel Transient Pocket Adjacent to the Recognition Site of the tRNA-Modifying Enzyme TGT” (J Med Chem, 2020):

Test: Inhibition of Zymomonas mobilis tRNA-guanine transglycosylase expressed in Escherichia coli cells BL21-CodonPlus (DE3)-RIPL in presence of and tRNATyr [-3H]-guanine incubated for 60 mins by liquid scintillation counting based radioactive assay
Outline: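 Z. mobilis TGT (Strep-tag II removed by thrombin) at 9–150 nM, chosen by expected affinity; tRNA^Tyr held at 1.5 µM with saturating [8-³H]-guanine at 10 µM in 100 mM HEPES pH 7.3, 20 mM MgCl₂, 0.037% (v/v) Tween 20. Four 15 µL aliquots taken at 60 min intervals; guanine incorporation into tRNA read by liquid scintillation counting; Ki from reduction of incorporation rate.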

SMILES	Ki [µM]
CC#CC1NC(N)=Nc2cc3nc(NC)[nH]c3cc21 (racemic)	48
CNc1nc2cc(NC(=N)N)ccc2[nH]1	19
CNc1nc2cc3c(=O)[nH]c(N)nc3cc2[nH]1	0.058
CNc1nc2ccc(C(=O)NN)cc2[nH]1	283
CNC(=O)c1ccc2nc(NCCN3CCOCC3)[nH]c2c1	264
NC(=O)c1ccc2nc(NCCN3CCOCC3)[nH]c2c1	544
Nc1nc2cc3[nH]c(NCCN4CCOCC4)nc3cc2c(=O)[nH]1	0.006
CNc1nc2ccc(C(N)=O)cc2[nH]1	300
CNc1nc2cc3c(=O)[nH]cnc3cc2[nH]1	7
N=C(N)Nc1ccc2[nH]c(NCCN3CCOCC3)nc2c1	58
CNC(=O)c1ccc2nc(NC)[nH]c2c1	270
NNC(=O)c1ccc2nc(NCCN3CCOCC3)[nH]c2c1	282
CNc1nc2cc3c(cc2[nH]1)CNC(N)=N3	17
